Measured values from ChEMBL document CHEMBL2069203, “Cytotoxic and antibacterial beilschmiedic acids from a Gabonese species of Beilschmiedia” (J Nat Prod, 2012).
In brackets after ≈: the same amount, converted by molar mass. Activity calls are given as the source filed them.

Experiments:
[1] = test system: NCI-H460; experiment: Cytotoxicity against human NCI-H460 cells incubated for 72 hrs by MTT assay; assay type: functional, cell-based
In short: (§1)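 Cells kept in RPMI-1640 with 10% FBS plus L-glutamine and HEPES, seeded at 5 × 10^2 to 5 × 10^4 cells/well and left to adhere overnight. Medium was replaced with DMSO stock diluted in medium at eight concentrations, 2−5 wells each. Camptothecin and vehicle served as controls. After 72 h at 37 °C, 5% CO2, viable cells were read by CellTiter 96 AQueous. IC50 came from dose−response curves.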

[2] = test system: NCI-H460; experiment: Induction of membrane disruption in human NCI-H460 cells at 20 uM by LDH release assay; assay type: functional, cell-based
In short: (§2)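 NCI-H460 cells were plated at 1 × 10^4 cells/well in RPMI-1640 with 10% fetal calf serum and attached overnight. Compound or DMSO vehicle was added and incubated 24 or 72 h. Supernatant LDH was measured with the CytoTox 96 kit, absorbance at 490 nm, with kit lysis solution as positive control.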

[3] = test system: PC-3; experiment: Cytotoxicity against human PC3 cells incubated for 72 hrs by MTT assay; assay type: functional, cell-based; in short: as §1
[4] = test system: M14; experiment: Cytotoxicity against human M14 cells incubated for 72 hrs by MTT assay; assay type: functional, cell-based; in short: as §1
[5] = test system: Staphylococcus aureus; experiment: Antimicrobial activity against methicillin-resistant Staphylococcus aureus isolate 108 incubated for 24 hrs by broth microdilution method; assay type: functional
In short: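 CLSI broth microdilution on clinical MRSA isolate 108. Overnight trypticase soy broth culture diluted 1:100 in cation-adjusted Mueller-Hinton broth, grown at 37 °C to OD600 0.2, diluted 1:100 again to give 10^6 cfu/mL. Compound in DMSO diluted in medium, tested across a concentration series, 3-6 wells each. Vancomycin positive control. Incubated 24 h at 37 °C. MIC = lowest concentration preventing visible growth.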

[6] = test system: NCI-H460; experiment: Induction of membrane disruption in human NCI-H460 cells at 3 yo 5 fold cytotoxic IC50 level by LDH release assay; assay type: functional, cell-based; in short: as §2
[7] = test system: NCI-H460; experiment: Induction of apoptosis in human NCI-H460 cells assessed as caspase 3/7 activation at 26.1uM; assay type: functional, cell-based
In short: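 NCI-H460 cells were plated at 1 × 10^4 cells/well in RPMI-1640 with 10% fetal calf serum and attached overnight. Compound or DMSO vehicle was added and incubated 24 or 72 h. Caspase 3/7 activity was read by Caspase-Glo 3/7 luminescence, with camptothecin 10 μg/mL as positive control. A result counted as active when caspase exceeded background plus two SD of the negative control without LDH release.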

[8] = Homo sapiens, NCI-H460, 72 h, read-out: IC50

| SMILES | IC50 ([1]; nci-h460) | Activity [2] | Activity [3] | Activity [4] | MIC [5] | IC50 [1, 8] | MIC ([5]; isolate 108, 24 h) | Activity [6] | Activity [7] |
| --- | --- | --- | --- | --- | --- | --- | --- | --- | --- |
| O=C(O)C1=C[C@@H](O)[C@@H]2C[C@H]3[C@H](CCC/C=C/C=C/c4ccccc4)[C@H]4C=C[C@@H]1[C@@H]2[C@H]43 | Not Active | inactive | inactive | inactive | inactive |  |  |  |  |
| CCCCCCCC[C@@H]1[C@H]2C=C[C@H]3C(C(=O)O)=C[C@H](O)[C@@H]4C[C@@H]1[C@@H]2[C@H]43 [BEILSCHMIEDIC ACID A] |  |  | inactive | inactive |  | 6.1 µM | 10 µg/mL (≈ 29 µM) |  |  |
| CCCCCCCC[C@@H]1[C@H]2C=C[C@H]3C(C(=O)O)=C[C@@H](O)[C@@H]4C[C@@H]1[C@@H]2[C@H]43 [BEILSCHMIEDIC ACID C] | Not Active | inactive | inactive | inactive | inactive |  |  |  |  |
| O=C(O)C1=C[C@H](O)[C@@H]2C[C@H]3[C@H](CCC/C=C/C=C/c4ccccc4)[C@H]4C=C[C@@H]1[C@@H]2[C@H]43 [BEILSCHMIEDIC ACID I] |  |  | inactive | inactive |  | 5.5 µM | 12 µg/mL (≈ 29.8 µM) | inactive |  |
| O=C(O)C1=C[C@@H](O)[C@@H]2C[C@H]3[C@H](CCCCCc4ccccc4)[C@H]4C=C[C@@H]1[C@@H]2[C@H]43 [BEILSCHMIEDIC ACID K] |  |  | inactive | inactive |  | 5.9 µM | 11 µg/mL (≈ 29.1 µM) | inactive |  |
| O=C(O)C1=C[C@@H](O)[C@@H]2C[C@H]3[C@H](C/C=C/C=C/c4ccccc4)[C@H]4C=C[C@@H]1[C@@H]2[C@H]43 [BEILSCHMIEDIC ACID L] |  |  | inactive | inactive |  | 4.4 µM | 11 µg/mL (≈ 29.4 µM) | inactive |  |
| O=C(O)C1=C[C@@H](O)[C@@H]2C[C@H]3[C@H](CCC/C=C\C=C\c4ccccc4)[C@H]4C=C[C@@H]1[C@@H]2[C@H]43 [BEILSCHMIEDIC ACID M] |  |  | inactive | inactive |  | 8.7 µM | 12 µg/mL (≈ 29.8 µM) | inactive | Active |
| O=C(O)C1=C[C@@H](O)[C@@H]2C[C@H]3[C@H](CCCC4C=CC(c5ccccc5)OO4)[C@H]4C=C[C@@H]1[C@@H]2[C@H]43 (stereo not given in full) [BEILSCHMIEDIC ACID N] |  |  | inactive | inactive |  | 19 µM | 13 µg/mL (≈ 29.9 µM) |  |  |
| O=C(O)C1=C[C@@H](O)[C@@H]2C[C@H]3[C@H](CCCc4ccc(-c5ccccc5)o4)[C@H]4C=C[C@@H]1[C@@H]2[C@H]43 [BEILSCHMIEDIC ACID O] | Not Active | inactive | inactive | inactive |  |  | 13 µg/mL (≈ 31.2 µM) |  |  |
| CC[C@@]1(O)C(=O)OCc2c1cc1n(c2=O)Cc2cc3ccccc3nc2-1 [CAMPTOTHECIN] |  |  |  |  |  | 0.003 µM |  |  |  |
